This is an account of results in ChEMBL document CHEMBL1140029, “Design of novel histone deacetylase inhibitors” (Bioorg Med Chem Lett, 2007).

Series [1] concerns HCT-116. The experiment in a line: Antiproliferative activity against HCT116 cells after 72 hrs. The format is functional, cell-based, Homo sapiens.
In series [2] the target is Histone deacetylase 1 (Homo sapiens, UniProt Q13547). The experiment in a line: Inhibition of human HDAC1 expressed in domain of SMRT.
A short description of series [3]: Plasma clearance in rat at 2.0 mg/kg, iv. Further details: dose 2 mg/kg, route intravenous; call rule not given here. In kind it is ADME, organism-based.
Series [4] addresses T1, Histone deacetylase 8 (Homo sapiens, UniProt Q9BY41).
T1 sequence (Q9BY41 whole entry): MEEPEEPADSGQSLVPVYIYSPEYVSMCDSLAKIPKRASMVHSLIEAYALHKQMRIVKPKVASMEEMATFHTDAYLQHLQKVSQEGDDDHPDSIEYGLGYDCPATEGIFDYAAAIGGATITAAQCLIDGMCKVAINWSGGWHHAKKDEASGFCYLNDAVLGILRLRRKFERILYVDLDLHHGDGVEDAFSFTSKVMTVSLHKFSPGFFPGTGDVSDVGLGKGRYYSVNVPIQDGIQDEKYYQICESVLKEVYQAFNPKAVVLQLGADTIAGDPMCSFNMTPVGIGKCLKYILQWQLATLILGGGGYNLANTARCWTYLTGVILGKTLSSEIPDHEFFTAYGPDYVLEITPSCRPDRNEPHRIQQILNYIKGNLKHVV
The experiment in a line: Inhibition of human HDAC8. The essentials:
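HDAC8 came from the Institute for Research in Molecular Biology, Pomezia, and was used at 1–30 nM final. It was preincubated with 3× serially diluted inhibitor for 10 min at RT. Fluor-de-Lys HDAC8 substrate was added for 15 min at 37 °C, then HDAC8 developer containing SAHA. Fluorescence was read at Ex 360/Em 460 nm to give IC50.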

Series [5] can be described thus: Half life in rhesus monkey at 2.0 mg/kg, po. The format is ADME, organism-based, Macaca mulatta. Further details: dose 2 mg/kg, route oral. Conditions: in vivo.
Series [6] is described as follows: Plasma clearance in rhesus monkey at 1.0 mg/kg, iv. The format is ADME, organism-based, Macaca mulatta. Also on record: dose 1 mg/kg, route intravenous.
Series [7] can be described thus: Volume of distribution in rat at 2.0 mg/kg, iv. The format is ADME, organism-based. Also on record: dose 2 mg/kg, route intravenous. Conditions: in vivo.
Series [8] addresses Histone deacetylase 3 (Homo sapiens, UniProt O15379). The experiment in a line: Inhibition of human HDAC3 expressed in domain of SMRT. The procedure, abridged: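 C-terminal FLAG-tagged human HDAC3, co-expressed with the SMRT domain, was overexpressed in mammalian cells and purified on anti-FLAG matrix. Enzyme at 1–30 nM final was preincubated with 3× serially diluted inhibitor for 10 min at RT. Fluor-de-Lys substrate was then added for 60 min at 37 °C, followed by developer containing SAHA. Fluorescence was read at Ex 360/Em 460 nm to give IC50.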

Series [9] addresses Histone deacetylase 2 (Homo sapiens, UniProt Q92769). The experiment in a line: Inhibition of human HDAC2 expressed in domain of SMRT.
In series [10] the target is T2, Protein deacetylase HDAC6 (Homo sapiens, UniProt Q9UBN7).
T2 sequence (Q9UBN7 whole entry): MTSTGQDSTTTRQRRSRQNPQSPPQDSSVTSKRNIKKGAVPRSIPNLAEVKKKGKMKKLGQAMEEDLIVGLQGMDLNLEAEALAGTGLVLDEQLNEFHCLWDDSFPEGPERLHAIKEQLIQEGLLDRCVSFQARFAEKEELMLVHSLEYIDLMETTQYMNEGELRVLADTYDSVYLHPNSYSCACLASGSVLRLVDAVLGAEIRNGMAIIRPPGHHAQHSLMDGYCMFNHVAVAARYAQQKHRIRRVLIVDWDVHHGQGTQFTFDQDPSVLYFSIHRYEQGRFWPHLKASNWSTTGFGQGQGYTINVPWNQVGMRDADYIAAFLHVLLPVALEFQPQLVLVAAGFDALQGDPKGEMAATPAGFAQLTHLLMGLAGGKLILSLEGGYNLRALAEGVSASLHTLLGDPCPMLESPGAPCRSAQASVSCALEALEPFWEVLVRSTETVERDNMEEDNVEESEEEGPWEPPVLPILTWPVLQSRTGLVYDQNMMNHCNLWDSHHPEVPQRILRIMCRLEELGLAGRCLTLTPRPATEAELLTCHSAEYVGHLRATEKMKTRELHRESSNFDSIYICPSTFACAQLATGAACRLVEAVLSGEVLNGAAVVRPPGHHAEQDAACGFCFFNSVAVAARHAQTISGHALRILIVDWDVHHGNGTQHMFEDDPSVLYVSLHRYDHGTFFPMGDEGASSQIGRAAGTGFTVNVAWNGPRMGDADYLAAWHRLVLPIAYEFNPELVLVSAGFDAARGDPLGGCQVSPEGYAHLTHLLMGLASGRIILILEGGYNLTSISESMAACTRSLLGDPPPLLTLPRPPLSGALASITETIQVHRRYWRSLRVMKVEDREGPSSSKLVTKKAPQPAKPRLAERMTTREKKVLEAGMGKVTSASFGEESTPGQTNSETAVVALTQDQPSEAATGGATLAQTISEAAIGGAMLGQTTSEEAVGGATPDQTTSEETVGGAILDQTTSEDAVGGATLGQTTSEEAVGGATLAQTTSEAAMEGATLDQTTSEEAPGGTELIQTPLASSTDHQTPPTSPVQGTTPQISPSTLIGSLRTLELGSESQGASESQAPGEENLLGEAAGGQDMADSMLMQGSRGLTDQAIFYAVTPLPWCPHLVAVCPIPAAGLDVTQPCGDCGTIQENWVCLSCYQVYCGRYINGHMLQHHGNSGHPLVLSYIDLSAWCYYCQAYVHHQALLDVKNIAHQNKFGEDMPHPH
The experiment in a line: Inhibition of human HDAC6. The essentials: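 C-terminal FLAG-tagged human HDAC6 overexpressed in mammalian cells, anti-FLAG affinity-purified, 1–30 nM final. Inhibitor serially diluted 3-fold in DMSO from 10 mM stock, then 20-fold into assay buffer. Enzyme preincubated with compound 10 min at RT. Fluor-de-Lys substrate added, 60 min at 37 °C. Developer containing SAHA added, fluorescence read at Ex 360/Em 460 nm. IC50 reported.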

Series [11] is described as follows: Bioavailability in dog at 1.2 mg/kg, po. In kind it is ADME, organism-based, Canis lupus familiaris. To be noted: in vivo.
A short description of series [12]: Half life in rat at 4.0 mg/kg, po. In kind it is ADME, organism-based. Further details: dose 4 mg/kg, route oral. To be noted: in vivo.
Series [13] in a line: Half life in dog at 1.2 mg/kg, po. Conditions: in vivo. The format is ADME, organism-based, Canis lupus familiaris. Also on record: dose 1.2 mg/kg, route oral.
Series [14] can be described thus: Volume of distribution in rhesus monkey at 1.0 mg/kg, iv. In kind it is ADME, organism-based, Macaca mulatta. Further details: dose 1 mg/kg, route intravenous. To be noted: in vivo.
Series [15] can be described thus: Volume of distribution in dog at 0.6 mg/kg, iv. In kind it is ADME, organism-based, Canis lupus familiaris. Conditions: in vivo. Also on record: dose 0.6 mg/kg, route intravenous.
Series [16] is described as follows: Bioavailability in rat at 4.0 mg/kg, po. In kind it is ADME, organism-based. Conditions: in vivo.
Series [17] is described as follows: Plasma clearance in dog at 0.6 mg/kg, iv. The format is ADME, organism-based, Canis lupus familiaris. Further details: dose 0.6 mg/kg, route intravenous.
A short description of series [18]: Bioavailability in rhesus monkey at 2.0 mg/kg, po. In kind it is ADME, organism-based, Macaca mulatta. Conditions: in vivo.
Series [19] deals with HCT-116. The experiment in a line: Antiproliferative activity against HCT116 cells after 96 hrs. In kind it is functional, cell-based. Conditions: Homo sapiens, HCT-116, 96 h.
Where [20] appears, read: Homo sapiens, HCT-116, 72 h, read-out: IC50.

Where only a bound is given, the exact number is not on record here.

Sequence of Histone deacetylase 1 (Q13547 whole entry, the tested form may be a part): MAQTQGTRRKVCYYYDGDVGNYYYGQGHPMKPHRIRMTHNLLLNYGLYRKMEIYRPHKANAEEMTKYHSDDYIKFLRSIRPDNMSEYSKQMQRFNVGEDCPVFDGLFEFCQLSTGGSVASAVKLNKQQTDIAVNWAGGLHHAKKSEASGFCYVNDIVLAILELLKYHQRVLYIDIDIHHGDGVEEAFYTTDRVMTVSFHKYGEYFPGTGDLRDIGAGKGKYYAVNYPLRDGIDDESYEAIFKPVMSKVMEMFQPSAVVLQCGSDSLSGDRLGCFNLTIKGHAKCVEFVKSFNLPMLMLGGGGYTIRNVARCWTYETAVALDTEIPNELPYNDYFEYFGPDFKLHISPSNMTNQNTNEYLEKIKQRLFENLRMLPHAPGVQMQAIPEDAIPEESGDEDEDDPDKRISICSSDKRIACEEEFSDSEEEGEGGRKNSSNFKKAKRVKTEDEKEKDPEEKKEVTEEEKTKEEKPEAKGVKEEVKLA
Sequence of Histone deacetylase 3 (O15379 whole entry, the tested form may be a part): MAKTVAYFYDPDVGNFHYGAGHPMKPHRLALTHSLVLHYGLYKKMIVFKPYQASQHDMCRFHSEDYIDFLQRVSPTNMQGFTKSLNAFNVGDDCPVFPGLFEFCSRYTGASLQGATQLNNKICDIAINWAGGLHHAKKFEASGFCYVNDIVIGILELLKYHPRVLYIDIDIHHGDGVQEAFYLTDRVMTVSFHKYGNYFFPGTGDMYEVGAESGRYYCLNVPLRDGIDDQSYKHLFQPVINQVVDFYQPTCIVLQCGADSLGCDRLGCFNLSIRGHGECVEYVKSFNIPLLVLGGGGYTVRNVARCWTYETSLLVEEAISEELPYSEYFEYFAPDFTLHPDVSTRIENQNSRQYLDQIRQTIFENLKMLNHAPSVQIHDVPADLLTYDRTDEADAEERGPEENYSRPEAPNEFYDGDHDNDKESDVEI
Sequence of Histone deacetylase 2 (Q92769 whole entry, the tested form may be a part): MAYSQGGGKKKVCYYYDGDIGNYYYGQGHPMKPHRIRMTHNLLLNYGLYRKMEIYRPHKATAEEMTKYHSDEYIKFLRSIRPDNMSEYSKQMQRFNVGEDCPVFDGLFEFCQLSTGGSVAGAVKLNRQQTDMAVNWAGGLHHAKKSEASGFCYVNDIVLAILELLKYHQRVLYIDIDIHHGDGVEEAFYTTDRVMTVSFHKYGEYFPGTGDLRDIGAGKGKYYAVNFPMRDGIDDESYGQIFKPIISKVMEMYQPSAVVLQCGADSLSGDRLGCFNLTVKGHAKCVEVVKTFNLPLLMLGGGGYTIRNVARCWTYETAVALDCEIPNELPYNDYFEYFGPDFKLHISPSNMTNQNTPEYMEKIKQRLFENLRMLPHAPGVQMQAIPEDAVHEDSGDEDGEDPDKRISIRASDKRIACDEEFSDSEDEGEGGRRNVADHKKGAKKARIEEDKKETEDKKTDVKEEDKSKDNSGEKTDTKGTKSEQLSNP

For the compound `CC(C(=O)Nc1ccccc1)(C(=O)Nc1ccccc1)c1ccc(C(=O)Nc2ccccc2N)cc1`, the IC50 (in general, the concentration that gives 50% inhibition) is 2.12 µM in series [1] (setting [20]) and 0.198 µM in [2].
On the same counts, the results for `CC(Cc1ccc(C(=O)Nc2ccccc2N)cc1)(C(=O)Nc1ccccc1)C(=O)Nc1ccccc1` are 2.52 µM and 0.2 µM.
`CC(C)(C)c1ccc(C(=O)NO)cc1`: the concentration for half-maximal inhibition (IC50) in series [2] worked out at 0.715 µM.
Same read-out and setting: for `O=C(NO)c1ccc(C(C(=O)Nc2ccccc2)C(=O)Nc2ccccc2)cc1` the value was 0.005 µM.
Regarding `Nc1ccccc1NC(=O)c1ccc(C(C(=O)Nc2ccccc2)C(=O)Nc2ccccc2)cc1`, the IC50 in series [1] (setting [20]) is 0.171 µM; in series [4], above 10 µM; in series [8], 0.697 µM; in series [9], 0.313 µM; in series [10], above 10 µM; in series [2], 0.036 µM. Moreover, the clearance (commonly a measure of how efficiently the substance is removed, as volume per time) is 3.3 L/h/kg in [3], 0.72 L/h/kg in series [6] and 0.18 L/h/kg in [17]. The half-life (usually how long it takes for the measured level to halve) in series [5] is 10.4 h; in series [12] it was 3.8 h; in [13], 8.5 h. Further, the Vd (in general, the apparent volume that relates the amount in the body to the concentration in plasma or blood) in series [7] was 12 L/kg; in [14] it was 1.7 L/kg; in [15] it was 1.8 L/kg. Further, the values for the bioavailability in series [11], in [16] and in series [18] were 88%, 88% and 27%, respectively.
For the compound `N#Cc1cccc(NC(=O)C(C(=O)Nc2cccc(C#N)c2)c2ccc(C(=O)Nc3ccccc3N)cc2)c1`, the IC50 in series [19] is 0.5 µM; in series [2], 0.034 µM.
Taken in the same sequence, the figures for `Nc1ccccc1NC(=O)c1ccc(C(C(=O)Nc2ccc(F)cc2)C(=O)Nc2ccc(F)cc2)cc1` were 0.222 µM and 0.063 µM.
On to `Nc1ccccc1NC(=O)c1ccc(C(C(=O)Nc2cccc(F)c2)C(=O)Nc2cccc(F)c2)cc1`, for which the IC50 in series [1] (setting [20]) is 0.607 µM; in series [2], 0.056 µM.
On the same counts, the results for `COc1cccc(NC(=O)C(C(=O)Nc2cccc(OC)c2)c2ccc(C(=O)Nc3ccccc3N)cc2)c1` are 0.383 µM and 0.035 µM.
On the same counts, the results for `COc1ccccc1NC(=O)C(C(=O)Nc1ccccc1OC)c1ccc(C(=O)Nc2ccccc2N)cc1` are 0.394 µM and 0.047 µM.
Taken in the same sequence, the figures for `CN(C(=O)C(C(=O)Nc1ccccc1)c1ccc(C(=O)Nc2ccccc2N)cc1)c1ccccc1` (stereo unspecified) were 1.15 µM and 0.196 µM.
In the case of `CN(C(=O)C(C(=O)N(C)c1ccccc1)c1ccc(C(=O)Nc2ccccc2N)cc1)c1ccccc1`, the IC50 entry in series [1] (hct-116) was “Not Active”; in [2], 7.19 µM.
As for `Nc1ccccc1NC(=O)c1ccc(C(C(=O)NCCCc2ccccc2)C(=O)NCCCc2ccccc2)cc1`, the results for the IC50 in series [1] (setting [20]) and in series [2] were 0.987 µM and 0.229 µM, respectively.
Taken in the same sequence, the figures for `Nc1ccccc1NC(=O)c1ccc(C(F)(C(=O)Nc2ccccc2)C(=O)Nc2ccccc2)cc1` were 0.425 µM and 0.048 µM.
On the same counts, the results for `Nc1ccccc1NC(=O)c1ccc(C(O)(C(=O)Nc2ccccc2)C(=O)Nc2ccccc2)cc1` are 0.773 µM and 0.094 µM.
On the same counts, the results for `Nc1ccccc1NC(=O)c1ccc(C(C(=O)NCc2ccccc2)C(=O)NCc2ccccc2)cc1` are 0.596 µM and 0.199 µM.
As for `Nc1ccccc1NC(=O)c1ccc(CC(C(=O)Nc2ccccc2)C(=O)Nc2ccccc2)cc1`, the IC50 worked out at 0.579 µM in series [1] (setting [20]) and 0.047 µM in [2].
For the compound `Nc1ccccc1NC(=O)c1ccc(C(C(=O)Nc2ccc3c(c2)OCCO3)C(=O)Nc2ccc3c(c2)OCCO3)cc1`, the figures for the IC50 in series [1] (setting [20]) and in series [2] were 0.22 µM and 0.021 µM, respectively.
Taken in the same sequence, the figures for `Nc1ccccc1NC(=O)c1ccc(C(C(=O)Nc2cccc(N3CCOCC3)c2)C(=O)Nc2cccc(N3CCOCC3)c2)cc1` were 0.542 µM and 0.045 µM.
Taken in the same sequence, the figures for `Nc1ccccc1NC(=O)c1ccc(C(C(=O)Nc2cccc3cccnc23)C(=O)Nc2cccc3cccnc23)cc1` were 1.2 µM and 0.103 µM.
In series [2], `CC(=O)NO` [ACETOHYDROXAMIC ACID] registered an IC50 of 625 µM.
On the same count and under the same terms, for `O=C(NO)c1ccccc1` [BENZOHYDROXAMATE] the value was 20 µM.
